The target of one experiment is Cannabinoid receptor 2 (Homo sapiens, UniProt P34972). Description: Displacement of [3H]CP-55,940 from recombinant human CB2 receptor expressed in HEK cells. The class given is cell-based, HEK293. A digest of the protocol: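 Competition binding on membranes of HEK cells transfected with human CB2, using [3H]-CP-55,940 at 0.084 nM (radioligand Kd 0.31 nM). Displacement curves give IC50, converted to Ki by the Cheng-Prusoff equation. Reference ligands run in parallel.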
Chain of Cannabinoid receptor 2 (P34972 whole entry): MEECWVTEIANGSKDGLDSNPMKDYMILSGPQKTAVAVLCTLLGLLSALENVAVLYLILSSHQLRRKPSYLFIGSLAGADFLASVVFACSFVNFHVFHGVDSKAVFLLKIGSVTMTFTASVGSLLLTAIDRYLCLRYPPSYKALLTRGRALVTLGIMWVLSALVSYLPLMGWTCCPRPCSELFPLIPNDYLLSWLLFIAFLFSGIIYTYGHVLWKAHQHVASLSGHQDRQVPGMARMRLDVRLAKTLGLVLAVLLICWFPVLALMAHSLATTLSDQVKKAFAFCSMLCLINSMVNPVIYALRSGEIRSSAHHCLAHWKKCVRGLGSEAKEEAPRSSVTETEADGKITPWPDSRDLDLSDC
(Displacement assays read how much labelled ligand stays bound in the presence of the test substance.)

The species entered for experiment [1] is Homo sapiens. Briefly: Selectivity index, ratio of Ki for recombinant human CB1 receptor to Ki for recombinant human CB2 receptor. In short, it runs like this:
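Index computed as Ki(CB1)/Ki(CB2). Each Ki comes from [3H]-CP-55,940 displacement on transfected HEK membranes (0.14 nM radioligand for CB1, 0.084 nM for CB2) via Cheng-Prusoff.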

The species named for experiment [2] is Homo sapiens. Briefly: Selectivity index, ratio of Ki for recombinant human CB2 receptor to Ki for recombinant human CB1 receptor. In short, it runs like this:
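Index computed as Ki(CB2)/Ki(CB1). Each Ki comes from [3H]-CP-55,940 displacement on transfected HEK membranes (0.14 nM radioligand for CB1, 0.084 nM for CB2) via Cheng-Prusoff.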

For the next experiment, the target named is Cannabinoid receptor 1 (Homo sapiens, UniProt P21554). Briefly: Displacement of [3H]CP-55,940 from recombinant human CB1 receptor expressed in HEK cells. The class given is cell-based, HEK293. A digest of the protocol: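 Competition binding on membranes of HEK cells transfected with human CB1, using [3H]-CP-55,940 at 0.14 nM (radioligand Kd 0.18 nM). Displacement curves give IC50, converted to Ki by the Cheng-Prusoff equation. Reference ligands run in parallel.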
Chain of Cannabinoid receptor 1 (P21554 whole entry): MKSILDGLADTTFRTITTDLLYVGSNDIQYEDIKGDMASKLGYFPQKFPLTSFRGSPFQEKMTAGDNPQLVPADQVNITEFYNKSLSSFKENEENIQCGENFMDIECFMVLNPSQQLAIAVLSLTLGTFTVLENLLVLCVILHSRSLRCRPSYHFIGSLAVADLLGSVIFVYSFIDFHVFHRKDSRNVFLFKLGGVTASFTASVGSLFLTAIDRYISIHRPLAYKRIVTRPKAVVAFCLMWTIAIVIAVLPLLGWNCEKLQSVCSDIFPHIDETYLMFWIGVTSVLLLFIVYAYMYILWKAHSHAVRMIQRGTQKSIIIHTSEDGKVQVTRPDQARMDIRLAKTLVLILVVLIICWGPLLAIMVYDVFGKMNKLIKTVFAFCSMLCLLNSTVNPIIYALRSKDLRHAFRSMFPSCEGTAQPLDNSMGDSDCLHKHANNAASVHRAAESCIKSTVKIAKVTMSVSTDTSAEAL

In experiment [3] the test system is Rattus norvegicus. Briefly: Reduction in sucrose intake in Wistar rat at 2 mg/kg, ip administered 30 mins before lights off measured 6 hrs after lights off relative to vehicle-treated control. The class given is functional. More on the design: scale not given: the % may be the effect or the level left. The following applies: route intraperitoneal. In short, it runs like this: (§1)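 Wistar rats had free access to 1% w/v sucrose solution, water and regular chow. On test day they were split into groups of n = 15, matched on body weight and on sucrose and food intake over the prior 3 days. Drug was suspended in saline with 0.05% v/v Tween 80 and given ip at 0, 1 or 2 mg/kg (3 mL/kg), 30 min before lights off. Data were analysed by ANOVA with Newman-Keuls test.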

Experiment [4] concerns Rattus norvegicus. Briefly: Reduction in water intake in Wistar rat at 2 mg/kg, ip administered 30 mins before lights off measured 6 hrs after lights off relative to vehicle-treated control. The class given is functional, organism-based. More on the design: dose 2 mg/kg. A digest of the protocol:
as §1

In experiment [5] the test system is Rattus norvegicus. Description: Reduction in food intake in Wistar rat at 2 mg/kg, ip administered 30 mins before lights off measured 6 hrs after lights off relative to vehicle-treated control. More on the design: dose 2 mg/kg. The class given is functional, organism-based. In short, it runs like this:
as §1

pKi: −log10 of the molar value. Calls of active or inactive are those of the source. The rule behind the calls is not given here.

On to `Cc1c(C(=O)NC2CCCCC2)nn(-c2ccc(Cl)c(Cl)c2)c1-n1cccc1Cl`, for which the negative logarithm of the Ki (pKi) – broadly, −log10 of the Ki, conventionally taken in molar units – on Cannabinoid receptor 2 is 9.05; at Cannabinoid receptor 1 it was 8.07. The Ratio Ki in the experiment filed under Homo sapiens [1] was 9.56; in the experiment filed under Homo sapiens [2], 0.11.
As for `CCc1c(C(=O)NC2CCCCC2)nn(-c2ccc(Cl)c(Cl)c2)c1-n1cccc1`, the pKi is 9.29 on Cannabinoid receptor 2 and 7.82 on Cannabinoid receptor 1. Besides, the Ratio Ki in the experiment filed under Homo sapiens [1] was 30; in the experiment filed under Homo sapiens [2], 0.033.
In the same order, the values of `Cc1c(C(=O)NCc2ccc(Cl)c(Cl)c2)nn(-c2ccc(Cl)c(Cl)c2)c1-n1c(Cl)ccc1Cl` are 6.79, 7.25, 0.34 and 2.9.
In the same order, the values of `Cc1c(C(=O)NC2CCCCC2)nn(-c2ccc(Cl)cc2Cl)c1-n1c(Cl)ccc1Cl` are 7.72, 8.03, 0.49 and 2.
In the same order, the values of `CCc1c(C(=O)NC2CCCCC2)nn(-c2ccc(Cl)c(Cl)c2)c1-n1c(C)ccc1C` are 8.77, 7.32, 28.2 and 0.035.
As for `Cc1c(C(=O)NC2CCCCC2)nn(-c2ccc(Cl)c(Cl)c2)c1-n1c(Cl)ccc1Cl`, the figures for the pKi on Cannabinoid receptor 2 and on Cannabinoid receptor 1 were 8.89 and 8.25, respectively. The Ratio Ki is 4.31 in the experiment listed under Homo sapiens [1] and 0.23 in the experiment filed under Homo sapiens [2].
As to `CCc1ccc(CC)n1-c1c(C)c(C(=O)NCc2ccc(Cl)c(Cl)c2)nn1-c1ccc(Cl)c(Cl)c1`, the negative logarithm of the Ki (pKi) at Cannabinoid receptor 2 and on Cannabinoid receptor 1 was less than 5.00 in each case.
Regarding `CCc1c(C(=O)NC2CCCCC2)nn(-c2ccc(Cl)cc2Cl)c1-n1c(C)ccc1C`, the pKi is 6.12 at Cannabinoid receptor 2 and 8.17 on Cannabinoid receptor 1. Also, the Ratio Ki stood at 0.009 in the experiment filed under Homo sapiens [1] and 112 in the experiment listed under Homo sapiens [2].
Take `Cc1c(C(=O)NCc2ccc(Cl)c(Cl)c2)nn(-c2ccc(Cl)cc2Cl)c1-n1c(Cl)ccc1Cl`: the figures for the pKi at Cannabinoid receptor 2 and on Cannabinoid receptor 1 were 6.87 and 7.18, respectively. In addition, the Ratio Ki in the experiment listed under Homo sapiens [1] worked out at 0.49; in the experiment listed under Homo sapiens [2] it was 2.
In the same order, the values of `Cc1c(C(=O)NCc2ccc(Cl)c(Cl)c2)nn(-c2ccc(Cl)cc2Cl)c1-n1cc2c(c1)CCCC2` are 7.14, 7.34, 0.63 and 1.6.
In the same order, the values of `CCc1c(C(=O)NCc2ccc(Cl)c(Cl)c2)nn(-c2ccc(Cl)cc2Cl)c1-n1c(C)ccc1C` are 7.27, 7.25, 0.94 and 1.06.
On to `CCc1c(C(=O)NC2CCCCC2)nn(-c2ccc(Cl)cc2Cl)c1-n1cccc1`, for which the negative logarithm of the Ki (pKi) is 7.80 at Cannabinoid receptor 2 and 8.52 at Cannabinoid receptor 1. Further, the Ratio Ki in the experiment listed under Homo sapiens [1] is 0.19; in the experiment listed under Homo sapiens [2], 5.3.
On to `CCc1c(C(=O)NCc2ccc(Cl)c(Cl)c2)nn(-c2ccc(Cl)c(Cl)c2)c1-n1cccc1`, for which the figures for the pKi at Cannabinoid receptor 2 and at Cannabinoid receptor 1 were 7.53 and 6.34, respectively. Besides, the Ratio Ki in the experiment listed under Homo sapiens [1] was 15.3; in the experiment filed under Homo sapiens [2] it was 0.065.
Regarding `Cc1c(C(=O)NCc2ccc(Cl)c(Cl)c2)nn(-c2ccc(Cl)c(Cl)c2)c1-n1cccc1Cl`, the negative-log Ki (pKi) is 7.27 on Cannabinoid receptor 2 and 7.13 at Cannabinoid receptor 1. The values for the Ratio Ki in the experiment listed under Homo sapiens [1] and in the experiment listed under Homo sapiens [2] were 1.38 and 0.73, respectively.
In the same order, the values of `CCc1c(C(=O)NCc2ccc(Cl)c(Cl)c2)nn(-c2ccc(Cl)c(Cl)c2)c1-n1c(C)ccc1C` are 6.94, 6.02, 8.49 and 0.118.
In the same order, the values of `CCc1ccc(CC)n1-c1c(C)c(C(=O)NC2CCCCC2)nn1-c1ccc(Cl)c(Cl)c1` are 6.39, 6.87, 0.33 and 3.
For the molecule `Cc1c(C(=O)NC2CCCCC2)nn(-c2ccc(Cl)cc2Cl)c1-n1cc2c(c1)CCCC2`, in the experiment with Rattus norvegicus [3], the Activity was 25%. The negative-log Ki (pKi) on Cannabinoid receptor 2 is 6.42; on Cannabinoid receptor 1 it was 8.64. In addition, the Ratio Ki in the experiment listed under Homo sapiens [1] was 0.006; in the experiment filed under Homo sapiens [2] it was 164. Moreover, the result in the experiment with Rattus norvegicus [4] and in the experiment on Rattus norvegicus [5] was inactive.
Consider `Cc1c(C(=O)NCc2ccc(Cl)c(Cl)c2)nn(-c2ccc(Cl)cc2Cl)c1-n1cccc1Cl`, for which the figures for the negative logarithm of the Ki (pKi) on Cannabinoid receptor 2 and on Cannabinoid receptor 1 were 7.01 and 7.60, respectively. Also, the figures for the Ratio Ki in the experiment filed under Homo sapiens [1] and in the experiment filed under Homo sapiens [2] were 0.26 and 3.9, respectively.
In the same order, the values of `CCc1c(C(=O)NCc2ccc(Cl)c(Cl)c2)nn(-c2ccc(Cl)cc2Cl)c1-n1cccc1` are 6.34, 7.31, 0.11 and 9.3.
In the same order, the values of `Cc1c(C(=O)NC2CCCCC2)nn(-c2ccc(Cl)cc2Cl)c1-n1cccc1Cl` are 7.74, 8.11, 0.4 and 2.4.

(Values after ChEMBL document CHEMBL1909537, “1-Aryl-5-(1H-pyrrol-1-yl)-1H-pyrazole-3-carboxamide: an effective scaffold for the design of either CB1 or CB2 receptor ligands” (Eur J Med Chem, 2011).)
